Measurements pooled from the literature.
Protocols differ between the studies behind these lines.
Effect on: cell growth or viability

Structure (SMILES)	cell line	test	conditions	endpoint	result
Cn1nnc2c(C(N)=O)ncn2c1=O	KATO3			EC50	592000 nM
CC(C)Cc1nn(C)c(=O)c2c(SCCCO)n(Cc3cc(NCCCCCN)nc4ccccc34)cc12	Raji	MTT	96 h	EC50	55 nM
COc1ccc(NCC(=O)Nc2c(C#N)sc(Nc3ccccc3)c2C(=O)Nc2ccc(OC)cc2)cc1	HCT-116	SRB	1 nM, 48 h	viability	99.5%
COc1ccc2occ(/C=C/c3cc(OC)c(OC)c(OC)c3)c(=O)c2c1	HSC-2	MTT	7 h	CC50	20000 nM
COc1ccc(NC(=O)c2c(Nc3ccccc3)sc(C(=O)NN=Cc3ccc(C)cc3)c2NC(C)=O)cc1	HCT-116	SRB	10 nM, 48 h	viability	90.2%
CCOC(=O)c1c(C)ncn1CC(c1cn(C)c2ccc([N+](=O)[O-])cc12)c1cn(C)c2ccc([N+](=O)[O-])cc12	DH82	MTS	200 µM, 72 h	inhibition	43%
COc1ccc2occ(/C=C/c3ccc(O)cc3)c(=O)c2c1	HSC-2	MTT	23 h	CC50	< 390 nM
c1ccc(-c2ccc(CNCC3(N4CCCC4)COC3)s2)cc1	U-87 MG		30 µM, 48 h	viability	55.6%
COc1ccc(NC(=O)c2c(Nc3ccccc3)sc(C#N)c2NC(=O)CNc2ccccc2Cl)cc1	HCT-116	SRB	10 nM, 48 h	viability	87.7%
Cc1cn(CC(c2cn(C)c3ccccc23)c2cn(C)c3ccccc23)nn1	DH82	MTS	20 µM, 24 h	inhibition	17.9%
COc1ccc(NC(=O)c2c(Nc3ccccc3)sc(C(=O)NN=Cc3ccc(Cl)cc3)c2NC(C)=O)cc1	HCT-116	SRB	10 µM, 48 h	viability	61.3%
Cc1cccc2cc(CNCC3(N4CCCC4)COC3)cnc12	U-87 MG		30 µM, 48 h	viability	97.7%
C[C@@H]1[C@H](O)[C@@H](C)/C=C/C=C/C=C/C=C/C=C/C=C/C=C/[C@H](O[C@@H]2O[C@H](C)[C@@H](O)[C@H](N)[C@@H]2O)C[C@@H]2O[C@](O)(C[C@@H](O)C[C@@H](O)[C@H](O)CC[C@@H](O)C[C@@H](O)CC(=O)O[C@H]1C)C[C@H](O)[C@H]2C(=O)O	DH82	MTS	200 µM, 72 h	inhibition	42%
CCn1cc(C#Cc2cc(C(=O)NCc3ccsc3)ccc2C)c2c(N)ncnc21	32D			GI50	23.3 nM
COc1ccc(NC(=O)c2c(Nc3ccccc3)sc(C(=O)NN=Cc3ccccc3)c2NC(C)=O)cc1	HCT-116	SRB	1 nM, 48 h	viability	101%
CCn1c(=O)c(-c2cc(NC(=O)Nc3ccccc3)c(F)cc2Br)cc2cnc(NC)cc21	32D			GI50	> 3000 nM
COc1ccc(-c2ccc(-c3ccc(C(=N)N)nc3)s2)cc1	OVCAR-8	SRB		GI50	2120 nM
CC(C)Cc1nn(C)c(=O)c2c(SCCCO)n(Cc3ccnc(NCCCCCN)c3)cc12	Raji	MTT	96 h	EC50	690 nM
COc1ccc(NC(=O)c2c(Nc3ccccc3)sc(C#N)c2NC(=O)CNc2ccccc2[N+](=O)[O-])cc1	HCT-116	SRB	10 nM, 48 h	viability	90.4%
CC(C)Cc1nn(C)c(=O)c2c(SCCCO)n(Cc3cnc(Cl)c4ccccc34)cc12	Raji	MTT	96 h	EC50	60 nM
COc1ccc(-c2ccc(-c3ccc(C(=N)N)nc3)s2)cc1Cl	EKVX	SRB		GI50	1790 nM
c1ccc(-c2ccc(CNCC3(N4CCCC4)COC3)o2)cc1	U-87 MG		30 µM, 48 h	viability	0.534%
C=CC(=O)N1CCC[C@@H](n2nc(-c3ccc(Oc4ccccc4)cc3)c3c(N)ncnc32)C1	DOHH-2	ATP luminescence	72 h	GI50	17000 nM
COc1ccc(C=NNC(=O)c2sc(Nc3ccccc3)c(C(=O)Nc3ccc(OC)cc3)c2NC(C)=O)cc1	HCT-116	SRB	0.1 µM, 48 h	viability	72.5%
Cc1ccc(C(=O)NCc2ccsc2)cc1C#Cc1cn(C2CCC2)c2ncnc(N)c12	32D			GI50	> 1000 nM
COc1ccc(NC(=O)c2c(Nc3ccccc3)sc(C#N)c2NC(=O)CNc2ccccc2)cc1	HCT-116	SRB	10 µM, 48 h	viability	87.2%
COc1ccc(/C=C/c2coc3ccc(OC)cc3c2=O)cc1	HSC-2	MTT	6.7 h	CC50	21000 nM
